Screening results from PubChem BioAssay.
RGS4 inh: RGS4 inhibitors, primary screen, cell-based, HEK293 M3R inducible RGS4, calcium flux | Regulator of G-protein signaling 4 (Homo sapiens), P49798 | Fluo-4 calcium flux; stronger effect = higher value; triggered by carbachol at its EC20 | B-score at 10 µM | 310,000 tested, 0.45% active | AID 463165, 2010;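 active means B-score, a plate-corrected calcium signal, over three deviations above library mean, with baseline fluorescence within five deviations of library mean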;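 further: RGS4 expression induced by doxycycline in cells with stable M3 receptor; B-score is computed from the integrated fluorescence ratio over baseline after carbachol; higher B-score means a larger calcium signal and so more RGS4 inhibition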
Target sequence (P49798 whole entry, looked up): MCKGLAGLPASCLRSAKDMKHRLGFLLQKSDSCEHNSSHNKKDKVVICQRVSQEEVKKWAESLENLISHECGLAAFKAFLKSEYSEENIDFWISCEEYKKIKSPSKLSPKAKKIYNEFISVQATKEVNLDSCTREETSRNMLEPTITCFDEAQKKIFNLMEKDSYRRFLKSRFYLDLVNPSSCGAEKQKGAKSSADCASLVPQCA
MrgX1 antagonist: antagonists of human MrgX1 receptor, primary screen, HEK293 cells, Fluo-4 calcium flux; Mas-related G-protein coupled receptor member X1 (Homo sapiens), Q96LB2; BAM8-22 antagonism; stronger effect = lower value; B-score at 10 µM; 310,000 tested, 1.3% active; AID 588676, 2011;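 active means calcium-response B-score plate-corrected more than 3 library SD below zero, starting fluorescence within 5 deviations, no agonist response on first addition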;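 further: peak minus trough fluorescence over baseline after final BAM8-22 challenge near maximal dose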
Target sequence (Q96LB2 whole entry, looked up): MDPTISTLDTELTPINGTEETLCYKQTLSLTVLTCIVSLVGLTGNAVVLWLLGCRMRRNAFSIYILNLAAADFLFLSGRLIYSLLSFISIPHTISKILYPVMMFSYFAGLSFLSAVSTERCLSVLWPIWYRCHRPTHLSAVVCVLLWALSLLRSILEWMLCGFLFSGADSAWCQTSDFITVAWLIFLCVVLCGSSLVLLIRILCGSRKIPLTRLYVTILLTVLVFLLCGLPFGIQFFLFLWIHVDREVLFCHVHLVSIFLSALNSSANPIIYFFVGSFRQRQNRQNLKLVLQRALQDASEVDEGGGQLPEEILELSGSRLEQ
MrgX1 allo act: positive allosteric modulators of MrgX1, primary screen, HEK293 cells, Fluo-4 calcium flux; Mas-related G-protein coupled receptor member X1 (Homo sapiens), Q96LB2; FDSS; stronger effect = higher value; B-score at 10 µM; 310,000 tested, 0.63% active; AID 588675, 2011;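 active means plate-corrected calcium response at least 3 library SD above typical, normal starting fluorescence, not activating the receptor alone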;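 further: compound read alongside a low EC10 to EC30 dose of BAM8-22 agonist; peak minus trough fluorescence over baseline measured at the second addition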
MrgX1 ag: agonists of human MrgX1 receptor, primary screen, HEK293 cells, Fluo-4 calcium flux; 310,000 tested, 0.44% active; B-score at 10 µM; Fluo-4 calcium fluorescence, agonist mode; stronger effect = higher value; Mas-related G-protein coupled receptor member X1 (Homo sapiens), Q96LB2;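 active means calcium response B-score plate-corrected fluorescence ratio at least 3 library SD, with starting fluorescence B-score inside 5 SD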
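Assay system: stable human MrgX1 HEK293 cell line. Quantity: 15,000 cells per well. Schedule: cells plated overnight, dye loaded 0.5 h 37 °C, 0.5 h room temperature. Detection: Fluo-4 NW calcium-flux fluorescence, kinetic read. Read-out basis: peak-minus-minimum fluorescence over baseline, converted to B scores. Control set: positive and negative control wells on each plate.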
RGS4 pot: RGS4 potentiators or activators, primary screen, cell-based, HEK293 M3R inducible RGS4, calcium flux. carbachol calcium flux Fluo4; stronger effect = lower value. B-score at 10 µM. 310,000 tested, 0.92% active;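 active means B-score of the integrated calcium signal more than 4 SD below the library mean, with starting fluorescence not abnormally high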;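 further: negative B-score means reduced calcium response which marks RGS4 activation or potentiation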
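Test system: HEK293 cells with stable M3R and inducible RGS4; also added: carbachol at ECmax as muscarinic agonist stimulus; schedule: dye loading 30 min 37 °C, buffer rest 30 min RT; technique: kinetic calcium fluorescence imaging with Fluo4-AM dye, 2 µM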
The depositor's hits bear a star; i = inactive; x = no result given. Only some compounds are listed: those with a hit (about 3.5% of all), similar ones and a draw of the others.

SMILES	RGS4 inh	MrgX1 antagonist	MrgX1 allo act	MrgX1 ag	RGS4 pot
O=C(Nc1ccccc1N(C(=O)c1ccco1)S(=O)(=O)c1cccs1)c1ccco1	i	i	11.5*	i	i
COc1ccccc1C(=O)N/C(=C\c1cn(S(=O)(=O)N(C)C)c2ccccc12)C(=O)N1CCCC1	i	i	i	i	i
COc1ccc(C=C2C(=O)c3ccccc3C2=O)cc1O	i	i	i	i	i
O=C1CSC(c2ccccc2Br)N1c1ccc(Cl)cn1 (stereo not drawn)	i	i	i	i	-7.01*
CC(C)=CCCC(C)CN1CCC(n2nccc2NC(=O)C2CCCC2)CC1 (stereo not drawn)	i	i	i	i	i
Clc1ccc(OCc2nnc(SCc3nnc(-c4ccccc4)o3)o2)c(Cl)c1	i	i	i	i	-9.66*
Cc1ccc2c(-c3csc(N)n3)c[nH]c2c1	i	i	i	i	i
O=[N+]([O-])c1cc([N+](=O)[O-])c(Oc2c(Cl)cccc2Cl)cc1NN1CCCCC1	i	i	i	i	i
CC(Oc1ccc2ccc(=O)oc2c1)C(=O)N1CCOCC1 (stereo not drawn)	i	i	i	i	i
CCOC(=O)C1CCN(Cc2cccc(Oc3ccc(Cl)cc3)c2)CC1	i	i	i	i	i
CC1CCCN(Cc2ccc(OCc3ccccc3)cc2)C1 (stereo not drawn)	i	i	i	i	-7.59*
CC1CCN(CC(C)OC(=O)c2ccc3c(c2)OCCO3)CC1 (stereo not drawn)	i	i	i	i	-7.29*
COc1cc(/C=C2\C(=O)NN(c3ccccc3)C2=O)ccc1OCC(N)=O	i	i	i	i	i
O=C(N/N=C/c1ccc2c(c1)OCO2)C1CC1	i	-5.4*	i	i	i
O=C(Oc1cccc(Br)c1)c1cccnc1	i	i	i	i	i
COc1cccc(/C=C/C(=O)c2cccc([N+](=O)[O-])c2)c1	i	i	i	37.9*	i
CCOC(=O)CC1(NC(=O)c2cc(COc3cccc(OC)c3)on2)CCCCC1	i	i	i	i	i
CCCCNC(=O)c1sc(=S)n2c1[nH]c(=O)c1ccccc12	i	i	i	63.4*	i
CC1=C(C#N)C(NC(=O)c2cccc(Cl)c2)(C(F)(F)F)C(=O)N1 (stereo not drawn)	i	i	i	i	i
CNC[C@@H](CC1CCCCC1)NC[C@H](CC(C)C)NCCc1cccc(C(F)(F)F)c1	i	i	i	i	-7.31*
Fc1ccccc1COc1ccc(Br)cc1CNCc1ccncc1	i	i	i	i	-9.58*
O=[N+]([O-])c1ccc(S(=O)(=O)CC2CSc3nc4ccccc4n32)cc1 (stereo not drawn)	i	-5*	i	i	i
Cn1c(Cc2ccc(Cl)cc2)nnc1SCC(=O)NC1CC1	i	i	i	i	i
CCCCN(CC)S(=O)(=O)c1ccc(C(=O)N(CCCN(C)C)c2nc3cc(C)cc(C)c3s2)cc1	i	i	i	i	-8.05*
Cc1ccc(/C=N/N2CCN(c3ccccn3)CC2)o1	i	i	i	i	i
SMILES	RGS4 inh	MrgX1 antagonist	MrgX1 allo act	MrgX1 ag	RGS4 pot
Cc1nn(-c2ccccc2)c(Cl)c1/C=C1\SC(=S)NC1=O	i	-4.89*	i	i	i
CCOc1ccc(CNC2CCCCCCC2)cc1OC	i	i	i	i	i
O=C1N(c2ccc3c(c2)OCCO3)C(c2ccccc2)C1(F)F (stereo not drawn)	i	i	6.93*	i	i
O=C1NN(c2ccc(F)cc2)C(=O)/C1=C/c1cccs1	i	i	i	29.7*	i
CCCn1c(=O)c(C(=O)Nc2ccccc2)c(O)c2ccccc21	i	i	i	i	i
CCCNS(=O)(=O)c1ccc(OCC(=O)N2CCOCC2)cc1	i	i	i	i	i
CCn1cc([N+](=O)[O-])nc1C	i	-7.54*	i	i	i
O=C(CN1CCN(CC(=O)Nc2ccccc2Cc2ccccc2)CC1)Nc1ccccc1Cl	i	i	i	i	i
NC(=O)Nc1ccc(F)cc1	i	i	i	i	i
COc1ccc(-c2c[n+](CC(=O)N3c4ccccc4Sc4ccccc43)c3n2CCC3)cc1	i	i	i	i	-8.93*
Cc1ccccc1-n1c(SCC(=O)c2cc(C)n(C)c2C)nnc1-c1ccncc1	i	i	i	i	i
CCOC(=O)c1c2c3c(cccc3n(C)c1=O)C(=O)c1ccccc1-2	i	i	i	i	i
Cc1cc(N/N=C/c2ccccc2)nc(NCc2ccccc2)n1	i	i	i	i	i
CC1(C)C(=O)N(c2ccccc2Cl)C(=O)c2ccccc21	i	i	i	i	i
CCOc1ccc(NC(=O)NNC(=O)COc2ccc3ccccc3c2)cc1	i	-6.7*	i	i	i
S=C(NCC1CCCO1)NC1CCCC1 (stereo not drawn)	i	i	i	i	i
CCCCNC(=O)CCCCCn1c(=O)[nH]c2cc(C(=O)OC)ccc2c1=O	i	i	13.6*	i	i
O=C(CN1C2CCCC1CC(NC(=O)C1CCCCC1)C2)Nc1ccccc1 (stereo not drawn)	i	i	i	i	i
COc1ccc(C(=O)C/C(=C\C(=O)c2ccc(C)cc2)c2ccccc2)cc1	i	-5.56*	i	i	-7.12*
